Experimental data as given in ChEMBL document CHEMBL4715693, “Synthesis and antiviral properties of novel indole-based thiosemicarbazides and 4-thiazolidinones” (Bioorg Med Chem, 2016).
≈ marks a conversion by molar mass, not a printed value.

How the values were obtained:
[1] = tested on: Vesicular stomatitis virus; assay: Antiviral activity against Vesicular stomatitis virus infected in human HeLa cells assessed as reduction in virus-induced cytopathic effect incubated for 3 to 6 days by light microscopic analysis; assay type: functional, organism-based
How it was run: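 CPE reduction assay: virus and serial compound dilutions added together to subconfluent HeLa (vesicular stomatitis, Coxsackie B4, respiratory syncytial) or Vero (Coxsackie B4, Sindbis, Punta Toro) cultures. Incubated 3–6 days at 37 °C. Mean ± SEM of three independent tests.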

Coxsackievirus B4 [2] = assay: Antiviral activity against Human coxsackievirus B4 infected in human HeLa cells assessed as reduction in virus-induced cytopathic effect incubated for 3 to 6 days by light microscopic analysis; assay type: functional, organism-based; conditions: Enterovirus B
How it was run: (§1)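 CPE reduction assay: virus and serial compound dilutions added together to subconfluent HeLa (vesicular stomatitis, Coxsackie B4, respiratory syncytial) or Vero (Coxsackie B4, Sindbis, Punta Toro) cultures. Incubated 3–6 days at 37 °C. […] Mean ± SEM of three independent tests.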

[3] = tested on: Respiratory syncytial virus; assay: Antiviral activity against Respiratory syncytial virus infected in human HeLa cells assessed as reduction in virus-induced cytopathic effect incubated for 3 to 6 days by light microscopic analysis; assay type: functional, organism-based; how it was run: as §1
Human respirovirus 3 = assay: Antiviral activity against Human parainfluenza virus 3 infected in African green monkey Vero cells assessed as reduction in virus-induced cytopathic effect incubated for 3 to 6 days by light microscopic analysis; assay type: functional, organism-based; conditions: Human respirovirus 3, Vero
[4] = tested on: Mammalian orthoreovirus 1; assay: Antiviral activity against Mammalian orthoreovirus 1 infected in African green monkey Vero cells assessed as reduction in virus-induced cytopathic effect incubated for 3 to 6 days by light microscopic analysis; assay type: functional, organism-based; conditions: Mammalian orthoreovirus 1, Vero
Sindbis virus = assay: Antiviral activity against Sindbis virus infected in African green monkey Vero cells assessed as reduction in virus-induced cytopathic effect incubated for 3 to 6 days by light microscopic analysis; assay type: functional, organism-based; how it was run: as §1
Coxsackievirus B4 [5] = assay: Antiviral activity against Human coxsackievirus B4 infected in African green monkey Vero cells assessed as reduction in virus-induced cytopathic effect incubated for 3 to 6 days by light microscopic analysis; assay type: functional, organism-based; conditions: Enterovirus B; how it was run: as §1
Punta Toro virus = assay: Antiviral activity against Punta Toro virus infected in African green monkey Vero cells assessed as reduction in virus-induced cytopathic effect incubated for 3 to 6 days by light microscopic analysis; assay type: functional, organism-based; how it was run: as §1
[6] = Cytotoxicity against African green monkey Vero cells assessed as changes in cell morphology incubated for 3 to 6 days by light microscopy; assay type: cell-based; conditions: chlorocebus sabaeus, time 3-6 day
How it was run: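 Uninfected subconfluent cells (Vero or HeLa, as named) exposed to serial compound dilutions in parallel with the CPE assays, 37 °C, 3–6 days. Cell morphology examined by light microscopy; MCC = minimal concentration causing microscopically detectable changes in morphology.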

Human alphaherpesvirus 1 = assay: Antiviral activity against Herpes simplex virus 1 infected in human HEL cells assessed as reduction in virus-induced cytopathic effect incubated for 3 to 6 days by light microscopic analysis; assay type: functional, cell-based; conditions: Human alphaherpesvirus 1, HEL
Human alphaherpesvirus 2 = assay: Antiviral activity against Herpes simplex virus 2 infected in human HEL cells assessed as reduction in virus-induced cytopathic effect incubated for 3 to 6 days by light microscopic analysis; assay type: functional, cell-based; conditions: Human alphaherpesvirus 2, HEL
Vaccinia virus = assay: Antiviral activity against Vaccinia virus infected in human HEL cells assessed as reduction in virus-induced cytopathic effect incubated for 3 to 6 days by light microscopic analysis; assay type: functional, organism-based; conditions: Orthopoxvirus vaccinia
[7] = tested on: Human immunodeficiency virus 1; assay: Antiviral activity against Human immunodeficiency virus 1 infected in human MT4 cells assessed as reduction in virus-induced cytopathic effect incubated for 3 to 6 days by light microscopic analysis; assay type: functional, organism-based; conditions: Human immunodeficiency virus 1, MT4
[8] = tested on: Human immunodeficiency virus 2; assay: Antiviral activity against Human immunodeficiency virus 2 infected in human MT4 cells assessed as reduction in virus-induced cytopathic effect incubated for 3 to 6 days by light microscopic analysis; assay type: functional, organism-based; conditions: Human immunodeficiency virus 2, MT4
Influenza A virus = assay: Antiviral activity against influenza A virus infected in dog MDCK cells assessed as reduction in virus-induced cytopathic effect incubated for 3 to 6 days by light microscopic analysis; assay type: functional, organism-based; conditions: Influenza A virus, MDCK
How it was run: (§2)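 MDCK cells, subconfluent, received influenza A or B virus together with serial compound dilutions. Incubated 3–6 days at 35 °C.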

Influenza B virus = assay: Antiviral activity against influenza B virus infected in dog MDCK cells assessed as reduction in virus-induced cytopathic effect incubated for 3 to 6 days by light microscopic analysis; assay type: functional, organism-based; how it was run: as §2
Feline coronavirus = assay: Antiviral activity against Feline coronavirus infected in cat CRFK cells assessed as reduction in virus-induced cytopathic effect incubated for 3 to 6 days by light microscopic analysis; assay type: functional, organism-based; conditions: Alphacoronavirus 1, CRFK
Felid alphaherpesvirus 1 = assay: Antiviral activity against Feline herpesvirus infected in cat CRFK cells assessed as reduction in virus-induced cytopathic effect incubated for 3 to 6 days by light microscopic analysis; assay type: functional, organism-based; conditions: Felid alphaherpesvirus 1, CRFK
[9] = Cytotoxicity against human HEL cells assessed as changes in cell morphology incubated for 3 to 6 days by light microscopy; assay type: cell-based; conditions: time 3-6 day
How it was run: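 Human embryonic lung fibroblasts incubated with serial compound dilutions alongside the antiviral assays, 37 °C, 3–6 days. Morphology inspected by light microscopy; minimal cytotoxic concentration taken as lowest concentration giving minimal morphological change.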

[10] = Cytotoxicity against cat CRFK cells assessed as reduction in cell viability incubated for 3 to 6 days by MTS assay; assay type: cell-based, Felis catus; conditions: crfk, time 3-6 day
How it was run: (§3)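 CRFK or MT4 cells were exposed to serial compound dilutions alongside the antiviral assays for 3–6 days at 37 °C.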

MT4 = assay: Cytotoxicity against human MT4 cells assessed as reduction in cell viability incubated for 3 to 6 days by MTS assay; assay type: cell-based; conditions: time 3-6 day; how it was run: as §3

| SMILES | EC50 [1] [µg/mL] | EC50 (Coxsackievirus B4 [2]) [µg/mL] | EC50 [3] [µg/mL] | EC50 (Human respirovirus 3) [µg/mL] | EC50 [4] [µg/mL] | EC50 (Sindbis virus) [µg/mL] | EC50 (Coxsackievirus B4 [5]) [µg/mL] | EC50 (Punta Toro virus) [µg/mL] | EC50 (Human alphaherpesvirus 1) [µg/mL] | EC50 (Human alphaherpesvirus 2) [µg/mL] | EC50 (Vaccinia virus) [µg/mL] | EC50 [7] [µg/mL] | EC50 [8] [µg/mL] | EC50 (Influenza A virus) [µg/mL] | EC50 (Influenza B virus) [µg/mL] | EC50 (Feline coronavirus) [µg/mL] | EC50 (Felid alphaherpesvirus 1) [µg/mL] | MCC [9] [µg/mL] | CC50 [10] [µg/mL] | CC50 (MT4) | also measured |
| --- | --- | --- | --- | --- | --- | --- | --- | --- | --- | --- | --- | --- | --- | --- | --- | --- | --- | --- | --- | --- | --- |
| O=C(N/N=C1\SCC(=O)N1CCc1ccccc1)c1[nH]c2ccc(F)cc2c1-c1ccccc1 | > 100 | > 100 | > 100 | > 100 | > 100 | > 100 | > 100 | > 100 | > 100 | > 100 | > 100 | > 100 | > 100 | > 100 | > 100 | > 100 | > 100 | > 10 | 17 (≈ 36 µM) | >= 108 ug ml-1 | MCC [6]: 10 µg/mL |
| CCN1C(=O)CS/C1=N\NC(=O)c1[nH]c2ccc(F)cc2c1-c1ccccc1 | > 100 | > 100 | > 100 | > 100 | > 100 | > 100 | > 100 | > 100 | > 100 | > 100 | > 100 | > 100 | > 100 | > 100 | > 100 | > 100 | > 100 | > 100 | > 100 | > 125 µg/mL | MCC [6]: 20 µg/mL |
| O=C(N/N=C1\SCC(=O)N1Cc1ccccc1)c1[nH]c2ccc(F)cc2c1-c1ccccc1 | > 100 | > 100 | > 100 | > 100 | > 100 | > 100 | > 100 | > 100 | > 100 | > 100 | > 100 | > 100 | > 100 | > 100 | > 100 | > 100 | > 100 | > 10 | > 100 | 38 µg/mL (≈ 82.9 µM) | MCC [6]: ≥ 10 µg/mL |
| CCCCN1C(=O)CS/C1=N\NC(=O)c1[nH]c2ccc(F)cc2c1-c1ccccc1 | > 100 | > 100 | > 100 | > 100 | > 100 | > 100 | > 100 | > 100 | > 100 | > 100 | > 100 | > 100 | > 100 | > 100 | > 100 | > 100 | > 100 | > 10 | > 100 | >= 98 ug ml-1 | – |
